Where two headings read alike, the source gives them in different places. Values belong to the molecule of their own block, whether it stands above or below them.
Columns and labels:
rP2X7R-H130A mutant = format: cell-based, rat; settings: 100 µM BzATP; 10 mM Ca^2+ vs Ca^2+-deficient medium
Summary of the method: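 Rat P2X7R-H130A mutant transfected into HEK293 cells (2 µg DNA, Lipofectamine 2000, serum-free Opti-MEM 4.5 h, then 24–48 h), replated 2–10 h, EGFP-positive cells chosen. Whole-cell patch clamp at room temperature, −60 mV hold. Pipette: 145 mM NaCl, 10 mM EGTA, 10 mM HEPES, pH 7.35. Bath: Krebs-Ringer-like, 1 mM MgCl2, pH 7.35. 100 µM BzATP given in Ca2+-deficient or 10 mM Ca2+ medium. Four experiments, mean ± SEM.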

rat P2X7R = target: T1, rat P2X7R (Rattus norvegicus, UniProt Q64663); format: cell-based
T1 sequence (Q64663 1-595): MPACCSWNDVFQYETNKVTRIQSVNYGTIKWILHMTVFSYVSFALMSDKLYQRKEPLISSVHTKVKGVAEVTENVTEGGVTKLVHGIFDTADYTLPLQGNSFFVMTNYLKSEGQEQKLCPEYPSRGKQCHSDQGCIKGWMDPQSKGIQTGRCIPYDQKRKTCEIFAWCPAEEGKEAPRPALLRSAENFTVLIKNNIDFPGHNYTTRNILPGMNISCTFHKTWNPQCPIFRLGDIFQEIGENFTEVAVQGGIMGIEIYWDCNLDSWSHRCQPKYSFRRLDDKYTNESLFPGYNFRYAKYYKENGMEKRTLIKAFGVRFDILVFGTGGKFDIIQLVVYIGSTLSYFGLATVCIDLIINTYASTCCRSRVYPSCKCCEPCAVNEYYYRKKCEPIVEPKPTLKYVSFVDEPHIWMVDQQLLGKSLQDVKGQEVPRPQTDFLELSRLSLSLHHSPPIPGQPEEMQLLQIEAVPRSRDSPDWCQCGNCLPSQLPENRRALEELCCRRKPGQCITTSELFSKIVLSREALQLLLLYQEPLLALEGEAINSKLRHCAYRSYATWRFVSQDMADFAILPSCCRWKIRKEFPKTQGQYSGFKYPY

[1] = Free calcium concentration in bath medium by calcium ion selective electrode; format: physicochemical; settings: agonist concentrations above 100 µM; Mg^2+-free buffer, Ca^2+ fixed at 950 µM
Summary of the method: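 Free Ca2+ read with a Ca2+-selective electrode. Mg2+-free buffer: 147 mM NaCl, 3 mM KCl, 10 mM glucose, 10 mM HEPES, pH 7.35, with 0.95 mM Ca2+. ATP or BzATP at 0, 1, 3.2, 10, 32, 100 and 320 µM, diluted from 10 mM aqueous stocks. Millivolt readings converted using a semilogarithmic standard curve. Means of three experiments.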

rightward shift in agonist (ATP, BzATP) dose-response (rat P2X7R; naive receptors, 2-mM Ca^2+-containing vs Ca^2+-deficient medium, 1 mM Mg^2+): ~0.5 log units
Molecule: [Ca+2] [Ca^2+, calcium]
decrease in the peak amplitude of current (rP2X7R-H130A mutant): 15 fold

time for effect on receptor deactivation (rat P2X7R; 100 µM A438079 applied during washout of 100 µM BzATP, Ca^2+-containing and Ca^2+-deficient medium): ~0.8 s | potency relative to ATP (rat P2X7R; higher potency than ATP at rat receptor): ~3,000 fold | potency relative to BzATP (rat P2X7R; higher potency than BzATP at rat receptor): 200 fold | current generated when applied alone (rat P2X7R; no agonist, unpublished data): did not generate any current | IC50 (rat P2X7R; read-out: IC50, inhibition of current, cells stimulated with 32 µM BzATP): ~0.3 µM | IC50 (rat P2X7R; read-out: IC50, reduction of peak amplitude of current, applied together with 3.2 mM ATP, estimated): ~1 µM
Molecule: Clc1cccc(-c2nnnn2Cc2cccnc2)c1Cl [A438079]

free Ca^2+ concentration in presence of BzATP relative to ATP (higher) [1]: 2–3%
Molecule: 2’(3′)-O-4-benzoylbenzoyl)ATP [BzATP]

— PMC3182445 (The Journal of General Physiology, 2011)
